Bioassay records: PubChem BioAssay, The Scripps Research Institute Molecular Screening Center
CHRM4 agonist – human M4 muscarinic receptor agonists, primary screen, CHO-K1 cells, Fluo-8 calcium fluorescence. Muscarinic acetylcholine receptor M4 (Homo sapiens), P08173. AID 624127, 2012. CHO-K1 hM4/Gqi5; vehicle 0%, full acetylcholine response 100%. activation, % at 3 µM. 360,000 compounds, 0.14% hits;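 active = activation above the run mean over all test wells plus 3 SD, cut at about 32% in these data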;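 also: peak over basal fluorescence ratio per well then scaled between controls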
Target sequence (P08173 whole entry, looked up): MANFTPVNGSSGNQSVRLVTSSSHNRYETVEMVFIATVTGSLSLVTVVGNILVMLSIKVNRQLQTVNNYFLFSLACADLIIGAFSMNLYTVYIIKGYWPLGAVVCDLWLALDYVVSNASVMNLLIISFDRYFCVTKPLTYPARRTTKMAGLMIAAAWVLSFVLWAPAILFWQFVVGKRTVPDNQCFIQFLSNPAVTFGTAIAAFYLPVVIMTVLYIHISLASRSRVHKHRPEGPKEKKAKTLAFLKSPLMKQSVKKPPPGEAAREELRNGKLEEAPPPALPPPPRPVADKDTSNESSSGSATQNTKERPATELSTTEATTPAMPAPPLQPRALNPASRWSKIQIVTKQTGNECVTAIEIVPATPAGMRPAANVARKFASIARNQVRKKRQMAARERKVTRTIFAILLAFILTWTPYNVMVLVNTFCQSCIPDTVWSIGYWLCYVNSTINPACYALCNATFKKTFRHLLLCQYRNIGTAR
M4 PAM – human M4 muscarinic receptor positive allosteric modulators, primary screen, CHO-K1 cells, Fluo-8 calcium fluorescence; 360,000 compounds, 0.4% hits; AID 624126, 2012; Muscarinic acetylcholine receptor M4 (Homo sapiens), P08173; activation, % at 3 µM; CHO-K1 hM4/Gqi5, ACh EC20; 0% = ACh EC20, 100% = maximal ACh;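 active = activation above its plate's cutoff, the mean activation of sample wells plus 3 SD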
CHRM5 agonist – human M5 muscarinic receptor agonists, primary screen, CHO-K1 cells, Fluo-8 calcium fluorescence | Muscarinic acetylcholine receptor M5 (Homo sapiens), P08912 | CHO-K1 hM5 cells; 0% DMSO wells, 100% maximal acetylcholine response | activation, % at 3 µM | 360,000 compounds, 0.19% hits | AID 624037, 2012;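 active = activation above the run's mean over test compounds plus 3 SD, cut at about 23% in these data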;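 also: signal is peak over basal fluorescence ratio across the kinetic read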
M5 PAM – human M5 muscarinic receptor positive allosteric modulators, primary screen, CHO-K1 cells, Fluo-8 calcium fluorescence; activation, % at 3 µM; Muscarinic acetylcholine receptor M5 (Homo sapiens), P08912; 360,000 compounds, 0.3% hits; CHO-K1 hM5, ACh EC20 PAM; 0% = ACh EC20, 100% = ACh EC100;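 active = activation above the run cutoff, the mean activation of all test compounds plus 3 SD, cut at about 18% in these data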
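Assay system: CHO-K1 hM5 cells / Incubation: Fluo-8 loading 80 min at 37 °C plus 30 min room temperature / Technique: Fluo-8 calcium dye fluorescence, kinetic read / Repeats: single replicate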
CHRM4 antagonist – human M4 muscarinic receptor antagonists, primary screen, CHO cells, Fluo-8 calcium fluorescence. inhibition, % at 3 µM. AID 624125, 2012. 360,000 compounds, 0.73% hits. CHO-hM4 cells, ACh EC80. Muscarinic acetylcholine receptor M4 (Homo sapiens), P08173;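 active = inhibition above its plate's cutoff, the mean inhibition of sample wells plus 3 SD, cut at about 27% in these data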
CHRM5 antagonist – human M5 muscarinic receptor antagonists, primary screen, CHO cells, Fluo-8 calcium fluorescence | Muscarinic acetylcholine receptor M5 (Homo sapiens), P08912 | CHO-hM5 cells, ACh EC80 | inhibition, % at 3 µM | 360,000 compounds, 0.59% hits | AID 624040, 2012;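 active = inhibition above a per-plate cutoff, the mean of that plate's test compounds plus 3 SD, cut at about 27% in these data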
Hits are given with their value; i = inactive. The list is not random: actives were taken first. Their share in the collection is about 1.9%.

SMILES	CHRM4 agonist	M4 PAM	CHRM5 agonist	M5 PAM	CHRM4 antagonist	CHRM5 antagonist
C[C@@H]1CN([C@H](C)CO)C(=O)CCCn2nncc2CO[C@@H]1CN(C)C(=O)Nc1cccc2ccccc12	i	i	i	i	i	i
CC(C)NC(=O)NC(=O)CSc1ccc(S(=O)(=O)N2CCOCC2)cn1	i	21.1	i	i	i	i
CCN(CC)C(=O)c1[nH]cnc1C(=O)NCC(=O)OC(C)(C)C	i	i	i	i	i	i
Cc1cccc(C)c1NC(=O)c1nc(S(=O)(=O)Cc2ccccc2)ncc1Cl	i	i	i	i	i	i
C=CCC(CC=C)(NC(=O)c1ccccc1C)c1ccccc1	i	i	i	41	i	i
CCOc1ccc(N(CC(=O)NCCc2ccccc2)C(=O)c2csnn2)cc1	i	16	i	i	i	i
CCOC(=O)N1CCC(N(CCN(C)C)C(=S)Nc2ccccc2OC)CC1	i	i	i	i	i	i
Cc1cc(=O)oc2cc(OC(=O)c3ccccc3)ccc12	i	i	i	i	i	i
O=S(=O)(/N=S1\CC=CCN1S(=O)(=O)c1ccccc1)c1ccccc1 (stereo unspecified)	60.5	i	34.2	i	i	i
COc1cccc(/C=C/C(=O)OCC(=O)c2ccc(Br)cc2)c1	i	i	i	i	i	i
COC(=O)c1cc(Sc2cccc(Cl)c2Cl)ccn1	i	i	i	21	i	i
CCOc1ccccc1NC(=O)C(c1ccccc1)N1CCN(C(=O)c2ccco2)CC1 (stereo unspecified)	i	i	i	i	i	i
COC(=O)c1cnn(-c2ccccc2)c1C(OC)OC	i	i	i	22.1	i	i
CC[N+](CC)=N/N=C1\C=CC[N+]([O-])=C1	i	i	i	i	i	i
COc1ccc(CC(=O)NC(C)c2nnc(SCCC(=O)Nc3ccccc3)n2C)cc1 (stereo unspecified)	i	i	i	18	i	i
CSCc1cccc(C(=O)OC(C)C(=O)Nc2c(C)n(C)n(-c3ccccc3)c2=O)c1 (stereo unspecified)	i	i	i	i	i	i
COc1ccc(NC(=O)C2CCN(c3nc(-c4ccc(OC)cc4)no3)CC2)cc1	i	i	i	i	i	i
CCOC(=O)c1sc(NC(=O)Nc2ccc(Cl)cc2)cc1C	i	i	i	i	33	38
COc1ccc(Br)cc1S(=O)(=O)NNC(=O)c1c(C)nc2ccccn12	i	i	i	i	i	i
COc1ccccc1-c1cncc(NC(C)=O)n1	i	i	i	i	i	i
CC(C)c1nc2n[nH]c(N)c2c2c1CCCC2	i	23.0	i	i	i	i
O=C(Nc1ccc2c(c1)OCCO2)c1ccccc1	i	i	i	i	29	i
O=C(c1ccc(S(=O)(=O)N2CCCCCC2)cc1)N1CCN(c2ccccc2)CC1	i	i	i	i	i	28.4
O=C(c1cccc(Oc2ccc([N+](=O)[O-])cc2Cl)c1)N1CCOCC1	i	i	i	i	i	26.9
CCCCC(=O)N/N=C(C)/C=C/c1ccccc1F	i	i	i	i	i	i
O=C(Cc1ccc(NC2=NC3CS(=O)(=O)CC3S2)cc1)NCc1ccccc1Cl (stereo unspecified)	i	16	i	i	i	i
O=C(Nc1ccc(F)cc1)C(c1ccnc2ccccc12)N1CCN(C(=O)c2ccco2)CC1 (stereo unspecified)	i	i	i	i	i	i
